Screens (PubChem BioAssay)
C8 TRAIL sens – caspase-8 TRAIL sensitization | NB7+C8 cells + TRAIL, ATPlite viability luminescence | AID 624354 | inhibition (viability loss, TRAIL sensitization), % at 10 µM | 1% of 360,000 active;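 active means compounds causing at least 50% loss of cell viability in the single-dose screen, relative to plate controls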
FLuc inhib CS – counter-screen for luciferase assay inhibitors: firefly luciferase inhibition; AID 1006; P08659; ATPLite firefly luciferase biochemical luminescence, 10 min; 1.5% of 200,000 active; inhibition, % at 10 µM;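 active means inhibition above about 50% when tested at 10 µM, limit read from the data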
Target sequence (P08659 whole entry, looked up): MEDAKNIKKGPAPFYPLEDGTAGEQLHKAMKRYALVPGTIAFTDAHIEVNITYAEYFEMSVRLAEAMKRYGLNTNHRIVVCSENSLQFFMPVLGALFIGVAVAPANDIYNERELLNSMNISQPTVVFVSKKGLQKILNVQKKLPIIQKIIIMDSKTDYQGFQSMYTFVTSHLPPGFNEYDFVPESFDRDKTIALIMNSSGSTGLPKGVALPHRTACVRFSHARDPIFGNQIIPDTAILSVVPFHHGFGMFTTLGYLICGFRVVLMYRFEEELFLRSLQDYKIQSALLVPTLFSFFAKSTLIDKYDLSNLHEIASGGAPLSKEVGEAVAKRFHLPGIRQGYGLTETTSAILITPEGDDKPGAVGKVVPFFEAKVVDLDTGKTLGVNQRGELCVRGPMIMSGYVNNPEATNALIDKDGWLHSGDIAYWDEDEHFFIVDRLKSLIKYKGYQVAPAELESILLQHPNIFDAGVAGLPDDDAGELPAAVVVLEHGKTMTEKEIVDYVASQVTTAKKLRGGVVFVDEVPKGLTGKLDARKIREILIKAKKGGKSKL
PPC-1+TRAIL kill – PPC-1 cancer cell killing with TRAIL present | cell killing (% activity), % at 4 µM or 5 µM | AID 1443 | PPC-1 cells + TRAIL, ATPLite viability luminescence | 0.41% of 220,000 active;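 active means cell killing above 50% in the first pass at 4 µM, then a duplicate retest at 5 µM averaging 50% or more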;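 further: plate controls were cells with TRAIL plus DMSO for no effect and medium-only wells lacking cells for full effect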
FLuc stim CS – firefly luciferase counter-screen for stimulation assays. ATPlite luciferase biochemical, luminescence, 10 min; 0 = ATP-free wells, 1 = DMSO control. activation factor at 10 µM. P08659. 200,000 tested, under 10 active;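 active means luciferase activation factor, scaled between plate controls, of at least 2 with compound at 10 µM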
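Assay system: Luciferase/luciferin detection reagent, cell-free biochemical luciferase assay / Also added: ATP substrate / Schedule: 10 min at ambient temperature / Measured by: luminescence measurement of luciferase light output / Benchmarks: low control with PBS replacing ATP, high control enzyme plus ATP without compound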
Numbers without * were called inactive; nt = no result shown. This is a sample that favours compounds with a hit; in the whole collection about 1.6% have one here.

SMILES | C8 TRAIL sens | FLuc inhib CS | PPC-1+TRAIL kill | FLuc stim CS
Cc1ccc(-c2cc(C(=O)NCc3ccccn3)c3ccccc3n2)cc1C | 41 | 52* | 28 | 0.5
Cc1ccc(/C=N/NC(=O)c2nn(C)cc2Cl)cc1 | 68* | 86* | 43 | 0.1
CCOc1ccccc1CNC(=O)Cn1ccc2cc(S(=O)(=O)N3CCCC3)ccc21 | 15 | nt | nt | nt
CC[C@]12c3[nH]c4ccc(OC)cc4c3CCN1C(=O)C(CC(=O)NCCC1=CCCCC1)C[C@@H]2C(=O)N1CCN(C(=O)C2CC2)CC1 (some centres undefined) | -8 | nt | nt | nt
O=C(Nc1ccc2oc(-c3ccccc3)nc2c1)C1CCCO1 (centres undefined) | 31 | 50* | 17 | 0.5
CCCCC1CCC(C(=O)N(CCC(C)C)c2c(N)n(CCCC)c(=O)[nH]c2=O)CC1 (centres undefined) | 52* | nt | nt | nt
CCn1nc(C)c(/C=N/NC(=O)c2c[nH]c3ccccc23)c1C | 17 | 59* | 14 | 0.4
ClCC1NCC(c2ccccc2Cl)c2c1[nH]c1ccccc21 (centres undefined) | -6 | -3 | 11 | 1
CCN(CC)CCNC(=O)c1cc(Nc2ccc(OC)c(OC)c2)nc2ccccc12 | 6 | nt | nt | nt
O=C(NNC(=S)Nc1cccc2ccccc12)c1cccc(Br)c1 | -6 | 3 | 25 | 1
CCCCc1ccc(/C(C)=N/Nc2cc(N3CCOCC3)nc(C)n2)cc1 | 7 | nt | nt | nt
CCN=C1NN=C(c2cc(C)n(CCc3ccccc3)c2C)CS1 | -35 | -4 | 7 | 1
CCOC(=O)c1ccc(-c2c(-c3ccccc3OC)sc3ccc(OC)cc23)cc1F | 11 | nt | nt | nt
Cc1ccc(C(=O)c2c(C)oc3c2C(=O)C(=O)c2ccccc2-3)cc1 | 97* | 2 | 17 | 1
Cc1ccccc1/C=C1\CCCc2ccccc2C1=O | 24 | 61* | 30 | 0.4
O[C@@H]1CN(Cc2ccc(-n3cccn3)cc2)CC[C@H]1N1CCN(c2ccccc2F)CC1 | 22 | nt | nt | nt
N/C(Cc1ccc(Cl)c(Cl)c1)=N\OC(=O)c1cccs1 | 64* | -4 | 19 | 1
Cc1cc(C(=O)Nc2ccc3ccccc3c2)oc1C | 19 | nt | nt | nt
CCC(c1nc2ccccc2[nH]1)n1c(-c2ccc3ccccc3c2)nc2ccccc21 (centres undefined) | -2 | nt | nt | nt
O=C(c1ccc(Cl)s1)N1CCc2ccccc21 | 23 | 36 | 23 | 0.6
CC1=NN(c2ccccc2)C(=O)/C1=C/c1c(O)n(-c2ccc(F)cc2)[nH]c1=O | 33 | 63* | 31 | 0.4
COC(=O)c1ccc2nc(-c3ccc(S(C)(=O)=O)cc3)cn2c1 | 12 | 10 | 4 | 0.9
Cc1ccc(C(=O)Nc2ccc3ccccc3n2)cc1 | 50* | nt | nt | nt
Cn1c(/C=C/c2ccc([N+](=O)[O-])o2)nc2ccccc2c1=O | 51* | -5 | 7 | 1
Cc1ccc(C(=O)N/N=C2\CCc3ccccc32)c(C)c1 | 48 | 62* | 24 | 0.4
SMILES | C8 TRAIL sens | FLuc inhib CS | PPC-1+TRAIL kill | FLuc stim CS
O=C(COC(=O)c1cccc(NC(=O)c2ccco2)c1)c1ccc(Br)cc1 | -15 | 60* | -11 | 0.4
O=C(CCn1c(=O)oc2cc(Cl)ccc21)Nc1ccc(N2CCOCC2)cc1 | -10 | nt | nt | nt
COc1ccc2oc(C(=O)Nc3ccccn3)c(C)c2c1 | 62* | nt | nt | nt
N/C(=N\OC(=O)c1ccccc1)c1ccncc1 | 2 | 66* | 24 | 0.3
Cn1c(N)c(C(=O)COC(=O)c2cc(S(=O)(=O)N3CCOCC3)ccc2F)c(=O)n(C)c1=O | 64* | nt | nt | nt
O=C(N/N=C/c1cccc(F)c1)c1ccc(Cl)cc1 | 23 | 58* | 15 | 0.4
CC(=O)c1c(C)[nH]c(C(=O)Nc2nc(-c3ccc(Cl)cc3)cs2)c1C | 13 | -2 | 22 | 1
CCOC(=O)NC1(NC2CCCCC2)Oc2ccccc2O1 | 8 | -7 | -4 | 1.1
Cc1cnc(=O)[nH]c1SCc1cccc([N+](=O)[O-])c1 | 2 | nt | nt | nt
CCOC(=O)c1c(C)[nH]c(C2=NNC(=NC3CC3)SC2)c1C | 33 | 71* | 20 | 0.3
O=C1C(C=Nc2ccccc2)=C(O)c2ccccc21 | 50* | 86* | 29 | 0.1
Cc1ccc([N+](=O)[O-])cc1NC(=O)c1ccc2c(c1)OCO2 | 11 | -4 | 6 | 1
CSc1nnc(-c2ccccc2SC)o1 | -6 | 2 | 5 | 1
CCNC(=O)N(C)C[C@H]1N[C@@](CC)(C(=O)OC)[C@H]2C(=O)N(C)C(=O)[C@@H]12 | 8 | nt | nt | nt
COc1ccc(/C=N/n2c(C)nc3ccccc3c2=O)cc1OC | 16 | nt | nt | nt
COc1ccc(-n2c(=S)[nH]c3cc(C(=O)N4CCN(c5ccccc5)CC4)ccc3c2=O)c(OC)c1 | 6 | nt | nt | nt
Cc1ccccc1/C(N)=N/OC(=O)/C=C/c1ccccc1 | 94* | 56* | 10 | 0.4
CC(NC(=O)C1CCCN(S(=O)(=O)c2cccs2)C1)c1ccccc1 (centres undefined) | -15 | 1 | -7 | 1
COc1ccc(OC)c(C2=NS(=O)(=O)N(C)C(C(=O)Nc3ccc(F)cc3F)=C2)c1 | -3 | nt | nt | nt
C/C(=N\OC(=O)c1ccc(Cl)c(Cl)c1)c1sc(C)nc1C | -1 | 4 | 4 | 1
COc1ccccc1NC1=C(N2CCCCC2)C(=O)c2ccccc2C1=O | 50 | 0 | 72* | 1
COc1ccc(C(=O)Nc2ccc(NC(=O)c3ccccn3)cn2)cc1 | 10 | nt | nt | nt
CCOC(=O)Cc1cc(=O)n2[nH]c(-c3ccc(Cl)cc3)cc2n1 | 10 | 57* | 17 | 0.4
O=C(Nc1ccc(N2CCN(Cc3ccccc3F)CC2)cc1)c1ccc([N+](=O)[O-])o1 | 89* | nt | nt | nt
O=C(Nc1nc2ccccc2s1)c1c(F)cccc1Cl | 10 | nt | nt | nt
SMILES | C8 TRAIL sens | FLuc inhib CS | PPC-1+TRAIL kill | FLuc stim CS
O=C(Cn1ncc(Cl)c(Cl)c1=O)NC(=O)NC1CCCCC1 | 93* | nt | nt | nt
Nc1ccc(/C=C/C(=O)c2ccco2)cc1 | 6 | 55* | 17 | 0.5
CCOC(=O)c1c(CSC(=N)N)n(-c2ccc(C)cc2)c2cc(Br)c(OC(C)=O)cc12 | 93* | -9 | 18 | 1.1
Cc1ccc2nc(-c3ccccn3)[nH]c2c1 | 70* | nt | nt | nt
CC12CN(C(=O)c3ccccc3Br)CC(C)(CN(C(=O)c3ccccc3Br)C1)C2=O | 0 | nt | 1 | nt
CCOc1ccccc1C(=O)NN1C(=O)C2CCCCC2C1=O (centres undefined) | -9 | -4 | 17 | 1
CC(=S)/C=C1\Sc2ccccc2N1C | -7 | -6 | 12 | 1.1
Nc1ccccc1S(N)(=O)=O | -3 | nt | nt | nt
CCCc1ccc(-c2cc(C(=O)NN3CCOCC3)c3ccccc3n2)cc1 | 44 | 59* | 29 | 0.4
Nc1nc(COc2ccc(F)cc2Cl)nc(N2CCCCC2)n1 | -4 | 0 | 2 | 1
O=c1[nH]c(/C=C/c2ccccn2)nc2ccccc12 | 30 | nt | nt | nt
Cc1cc(C(=O)N/N=C2\CC(=O)c3ccccc32)c(C)n1-c1ccccc1 | 54* | 60* | 18 | 0.4
